# According to ChEMBL document CHEMBL1149098, “Design, synthesis, and evaluation of novel thienopyrrolizinones as antitubulin agents” (J Med Chem, 2004):
# How the values were obtained:
# [1] = test system: L1210; assay: In vitro antiproliferative activity against L1210 cell line, activity expressed as growth inhibition; format: functional; conditions: Mus musculus
# In short: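 MTT proliferation assay. Adherent cells trypsinized and seeded at densities keeping controls in exponential growth. Drug exposure for four doubling times, at most 7 days. MTT (5 mg/mL stock) added for 4 h at 37 °C, formazan dissolved in DMSO, OD read at 540 nm. % growth from treated/control OD, tri- or hexaplicates averaged against log concentration. GI50 from linear regression on the linear zone.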
# [2] = test system: Mus musculus; assay: In vivo anticancer activity against an ip P388 murine model after intraperitoneal administration of 100 mg/kg compound; format: functional
# In short: (§1)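 Female B6D2F1 mice, 4–6 weeks old, 20–22 g, inoculated ip with 10^6 P388 leukemia cells. Single ip or iv injection on day 1 at the listed dose (range 25–400 mg/kg). BCNU run as internal reference. Median survival of treated versus control mice gives T/C (%). Activity threshold set at T/C 125%.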
# [3] = test system: Mus musculus; assay: In vivo anticancer activity against an ip P388 murine model after intraperitoneal administration of 200 mg/kg compound; format: functional; in short: as §1
# [4] = test system: Mus musculus; assay: In vivo anticancer activity against an ip P388 murine model after intraperitoneal administration of 25 mg/kg compound; format: functional; in short: as §1
# [5] = test system: Mus musculus; assay: In vivo anticancer activity against an ip P388 murine model after intraperitoneal administration of 400 mg/kg compound; format: functional; in short: as §1
# [6] = test system: Mus musculus; assay: In vivo anticancer activity against an ip P388 murine model after intraperitoneal administration of 50 mg/kg compound; format: functional; in short: as §1
# [7] = test system: Mus musculus; assay: In vivo anticancer activity against an ip P388 murine model after intravenous administration of 100 mg/kg compound; format: functional; in short: as §1
# [8] = test system: Mus musculus; assay: In vivo anticancer activity against an ip P388 murine model after intravenous administration of 200 mg/kg compound; format: functional; in short: as §1
# [9] = test system: Mus musculus; assay: In vivo anticancer activity against an ip P388 murine model after intravenous administration of 25 mg/kg compound; format: functional; in short: as §1
# [10] = test system: Mus musculus; assay: In vivo anticancer activity against an ip P388 murine model after intravenous administration of 400 mg/kg compound; format: functional; in short: as §1
# [11] = test system: Mus musculus; assay: In vivo anticancer activity against an ip P388 murine model after intravenous administration of 50 mg/kg compound; format: functional; in short: as §1
# [12] = target: Tubulin (Bos taurus, UniProt Q6B856+Q862L2+Q862F3); assay: Inhibitory concentration against calf tubulin polymerization; format: protein assay
# In short: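 Calf brain tubulin purified by three assembly–disassembly cycles, about 2–3 mg/mL in 0.1 M MES, 0.5 mM MgCl2, 2 mM EGTA, 1 mM GTP, pH 6.6. Assembly followed continuously by turbidimetry at 37 °C. IC50 is the concentration halving the maximum assembly rate of drug-free tubulin. Deoxypodophyllotoxin measured the same day as reference.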
# [13] = test system: MDA-N; assay: Cytotoxicity against human breast MDA-N cell line; format: functional
# [14] = test system: NCI-H522; assay: Cytotoxicity against human NSCL NCI-H522 cell line; format: functional
# [15] = test system: SW-620; assay: Cytotoxicity against human colon SW-620 cell line; format: functional
# [16] = test system: RXF 393; assay: Cytotoxicity against human renal XF-393 cell line; format: functional
# [17] = test system: PC-3; assay: Cytotoxicity against human prostate PC-3 cell line; format: functional
# [18] = test system: CCRF-CEM; assay: Cytotoxicity against human leukemia CCRF-CEM cell line; format: functional
# [19] = test system: M14; assay: Cytotoxicity against human melanoma M-14 cell line; format: functional
# [20] = test system: M14; assay: Cytotoxicity against human melanoma M-14 cell line from the NCI 60 tumoral cell line panel; format: functional
# [21] = test system: L1210; assay: Compound was tested for percentage of L1210 cells accumulated in the G2 + M + 8N phase of the cell cycle at 50 uM; format: functional, Mus musculus
# In short: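 Flow cytometry of L1210 cells (2.5×10^5/mL) exposed to drug for 21 h (about two doubling times). Cells fixed in 70% ethanol, washed twice in PBS, then 30 min in PBS with 100 µg/mL RNAse and 25 µg/mL propidium iodide. 10 000 cells counted per sample. Reported as % of cells in G2 + M + 8N.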
compound,measurement,setting,value
O=C1c2scc(-c3ccc(O)c(O)c3)c2-n2cccc21,GI50,[1],0.28 µM
same,T/C,[2],134%
same,T/C,[3],133%
same,T/C,[4],111%
same,T/C,[5],149%
same,T/C,[6],118%
same,T/C,[7],105%
same,T/C,[8],103%
same,T/C,[9],95%
same,T/C,[10],21%
same,T/C,[11],101%
same,IC50,[12],21 µM
COc1ccc(-c2cccc3c2-n2cccc2C3=O)cc1,GI50,[1],3 µM
O=C1c2cccc(-c3cccs3)c2-n2cccc21,GI50,[1],71.9 µM
O=C1c2cccc(-c3ccco3)c2-n2cccc21,GI50,[1],27.6 µM
O=C1c2scc(-c3ccccc3)c2-n2cccc21,GI50,[13],15.8 µM
same,GI50,[14],12.6 µM
same,GI50,[15],15.8 µM
same,GI50,[16],12.6 µM
same,GI50,[17],12.6 µM
same,GI50,[18],20 µM
same,GI50,[19],20 µM
O=C1c2scc(-c3ccc(Cl)cc3)c2-n2cccc21,GI50,[20],50.1 µM
same,GI50,[13],7.94 µM
same,GI50,[14],3.16 µM
same,GI50,[15],100 µM
same,GI50,[16],100 µM
same,GI50,[17],100 µM
same,GI50,[18],100 µM
CCCCOc1ccc(-c2csc3c2-n2cccc2C3=O)cc1,GI50,[1],29.6 µM
O=C1c2scc(-c3ccc(F)cc3)c2-n2cccc21,GI50,[13],7.94 µM
same,GI50,[14],15.8 µM
same,GI50,[15],25.1 µM
same,GI50,[16],25.1 µM
same,GI50,[17],31.6 µM
same,GI50,[18],31.6 µM
same,GI50,[19],31.6 µM
COc1ccc(C2CC(=O)c3cccn32)cc1O (stereo not given),GI50,[1],25 µM
COc1ccc(-c2csc3c2-n2cccc2C3=O)cc1OC,GI50,[1],11.7 µM
same,IC50,[12],19 µM
COc1cccc(-c2csc3c2-n2cccc2C3=O)c1,GI50,[1],5.2 µM
CCOc1ccc(-c2csc3c2-n2cccc2C3=O)cc1,GI50,[1],0.43 µM
O=C1c2scc(-c3ccc(O)cc3)c2-n2cccc21,GI50,[1],30.1 µM
COc1ccc(-c2cc3c(s2)C(=O)c2cccn2-3)cc1,GI50,[1],9.4 µM
COc1ccccc1-c1csc2c1-n1cccc1C2=O,GI50,[1],18.9 µM
same,Cells,[21],75%
COc1ccc(-c2c[nH]c3c2-n2cccc2C3=O)cc1OC,GI50,[1],11.8 µM
COc1cc(-c2csc3c2-n2cccc2C3=O)ccc1OCc1ccccc1,GI50,[1],24.1 µM
COc1ccc(-c2csc3c2-n2cccc2C3O)cc1 (stereo not given),GI50,[1],4.9 µM
Cc1csc2c1-n1cccc1C2=O,GI50,[1],> 100 µM
